For series [1], the target named is T1, Metabotropic glutamate receptor 5 (Homo sapiens, UniProt P41594). Description: Inhibitory concentration against human recombinant metabotropic glutamate receptor 5 (mGlu5) in Ltk cells determined using fluorescence detection method. In kind it is cell-based. Summed up: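 Automated functional Ca2+ flux assay in Ltk cells stably expressing human recombinant mGlu5. Changes in cytosolic Ca2+ were read by fluorescence with the Ca2+-sensitive dye fura-2. IC50 values are means of two to three experiments.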

The target of series [2] is T1, Metabotropic glutamate receptor 5. Description: Inhibitory concentration against human recombinant metabotropic glutamate receptor 5 (mGlu5) in Ltk cells determined using fluorescence detection method; NA=Not Active. The series is classed as cell-based. Summed up: (§1)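 Automated functional Ca2+ flux assay in Ltk cells stably expressing human recombinant mGlu5. Changes in cytosolic Ca2+ were read by fluorescence with the Ca2+-sensitive dye fura-2. IC50 values are means of two to three experiments. Compounds were called not active when IC50 > 10 μM.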

Series [3] in a line: Modest half life in rat was determined; LOQ = limit of quantitation. In kind it is ADME. The conditions noted are these: in vivo.
Series [4] in a line: Oral bioavailability in rat; LOQ = limit of quantitation. In kind it is ADME, organism-based. The conditions noted are these: in vivo.
Series [5] can be described thus: High plasma clearance in rat was determined. In kind it is ADME, organism-based. The conditions noted are these: read-out: Clp.
Series [6] has as its target T1, Metabotropic glutamate receptor 5. Description: Inhibitory concentration against human recombinant metabotropic glutamate receptor 5 (mGlu5) in Ltk cells determined using fluorescence detection method; IA=Inactive. The series is classed as cell-based. In short, it runs like this: as §1
Series [7] can be described thus: Modest half life in rat was determined. The series is classed as ADME. The conditions noted are these: in vivo.
The nature of series [8]: Modest half life was determined. The conditions noted are these: rat. In kind it is ADME.
A short description of series [9]: High plasma clearance was determined. The conditions noted are these: rat, read-out: Clp. In kind it is ADME, organism-based.
Series [10] in a line: Low oral bioavailability was determined. The conditions noted are these: rat, in vivo. The series is classed as ADME, organism-based.

T1 sequence (P41594 whole entry): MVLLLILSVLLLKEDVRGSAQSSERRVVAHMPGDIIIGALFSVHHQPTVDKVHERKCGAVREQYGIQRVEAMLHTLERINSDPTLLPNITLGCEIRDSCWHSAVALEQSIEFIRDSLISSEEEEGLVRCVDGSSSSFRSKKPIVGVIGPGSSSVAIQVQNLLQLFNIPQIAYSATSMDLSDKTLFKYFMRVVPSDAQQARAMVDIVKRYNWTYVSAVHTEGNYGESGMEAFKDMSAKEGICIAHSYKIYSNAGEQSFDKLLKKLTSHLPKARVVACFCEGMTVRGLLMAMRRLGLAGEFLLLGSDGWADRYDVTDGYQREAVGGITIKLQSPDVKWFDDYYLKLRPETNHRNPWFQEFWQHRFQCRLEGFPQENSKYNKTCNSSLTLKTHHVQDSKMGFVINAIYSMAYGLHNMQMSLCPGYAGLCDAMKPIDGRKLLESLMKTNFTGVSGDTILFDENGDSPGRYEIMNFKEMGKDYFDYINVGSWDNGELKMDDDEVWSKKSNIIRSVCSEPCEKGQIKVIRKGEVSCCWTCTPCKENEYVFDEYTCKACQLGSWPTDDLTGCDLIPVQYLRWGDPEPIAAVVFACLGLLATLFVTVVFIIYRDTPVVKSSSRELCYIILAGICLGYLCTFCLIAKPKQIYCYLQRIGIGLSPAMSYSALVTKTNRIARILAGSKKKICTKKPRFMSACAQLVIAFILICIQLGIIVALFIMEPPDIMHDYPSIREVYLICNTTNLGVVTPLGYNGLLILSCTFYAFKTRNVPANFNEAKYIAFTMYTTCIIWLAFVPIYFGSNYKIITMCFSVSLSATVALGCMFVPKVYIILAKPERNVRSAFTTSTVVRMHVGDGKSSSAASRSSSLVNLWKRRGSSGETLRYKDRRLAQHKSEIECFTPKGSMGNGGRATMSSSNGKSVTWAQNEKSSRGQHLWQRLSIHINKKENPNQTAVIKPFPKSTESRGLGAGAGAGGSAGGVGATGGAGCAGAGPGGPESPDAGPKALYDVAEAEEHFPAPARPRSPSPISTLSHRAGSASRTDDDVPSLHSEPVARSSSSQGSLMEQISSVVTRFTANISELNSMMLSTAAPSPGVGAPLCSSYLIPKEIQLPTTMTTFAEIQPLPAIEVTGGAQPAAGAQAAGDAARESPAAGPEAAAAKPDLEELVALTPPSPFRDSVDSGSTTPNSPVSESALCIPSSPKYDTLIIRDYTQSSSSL

Regarding `Cc1cccc(NC(=O)c2cccc(Br)n2)n1`, in series [1], the IC50 is 21 nM. For the compound `O=C(Nc1ccccn1)c1cnccn1`, in [2], the IC50 entry is “Not Active”. Consider `Nc1nc(N2CCCCC2)c(Cl)nc1C(=O)Nc1ccccn1`, for which the IC50 in series [1] was 103 nM. For the compound `O=C(Nc1ccccn1)c1cncc(Cl)n1`, the IC50 in series [1] is 254 nM. Consider `Cc1cccc(NC(=O)c2nc(C)cnc2N)n1`, for which the IC50 in series [1] turned out to be 8 nM. With `CN(C)c1ncc(Br)nc1C(=O)Nc1ccccn1`, the IC50 entry in [2] was “Not Active”. For the compound `Nc1ncc(Cl)nc1C(=O)Nc1ccccn1`, the half-inhibitory concentration (IC50) in [1] is 11 nM. Same read-out and setting: for `Cc1cccc(NC(=O)c2cccc(C)n2)n1` the value was 32 nM. Consider `Nc1nccnc1C(=O)Nc1ccccn1`, for which the IC50 in [1] came to 3540 nM.

With `Cc1cccc(NC(=O)c2nc(C)ccc2O)n1`, the IC50 in series [1] came out at 7 nM. In addition, in [3], the T1/2 result was “Limit of quantification”. The F entry in series [4] is recorded as “Limit of quantification”. In addition, the clearance in series [5] is greater than 100 mL/min/kg. In the case of `O=C(Nc1ccccn1)c1cccc(Br)c1`, the IC50 entry in [6] is listed as “Not Active”. For `CNc1ncc(Cl)nc1C(=O)Nc1ccccn1`, the concentration for half-maximal inhibition (IC50) in series [1] stood at 145 nM. On the same count and under the same terms, for `CN(C)c1nc(N)c(C(=O)Nc2ccccn2)nc1Cl` the value was 134 nM.

With `Cc1cccc(NC(=O)c2nc(C)ccc2Nc2cccnc2)n1`, the IC50 in series [1] was 11 nM. The half-life in [7] was 1.25 h. For the same compound, the clearance in [5] was determined as 176 mL/min/kg. Turning to `Cc1cnc(N)c(C(=O)Nc2ccccn2)n1`, in series [1], the half-maximal inhibitory concentration (IC50) was determined as 28 nM. In series [8], this compound showed a half-life of 4.4 h. Also, the clearance in series [9] worked out at 56 mL/min/kg. The compound also gave a bioavailability in series [10] of 20%.

As for `CN(C)c1cnc(C(=O)Nc2ccccn2)c(N)n1`, the IC50 in series [1] is 5080 nM.

`Cc1cncc(C(=O)Nc2ccccn2)n1`: the IC50 in series [1] was found to be 165 nM. Take `CN(C)c1ncc(C(=O)Nc2ccccn2)nc1Cl`: the IC50 in [1] is 158 nM. Turning to `Cc1ccc(O)c(C(=O)Nc2cccc(C)n2)c1`, in series [1], the IC50 came out at 105 nM. Same read-out and setting: for `Cc1cccc(NC(=O)c2nc(C)ccc2N)n1` the value was 22 nM; for `Nc1nc(N)c(C(=O)Nc2ccccn2)nc1Cl`, 3800 nM. In the case of `Cc1cccc(NC(=O)c2nc(Cl)cnc2N)n1`, the half-maximal inhibitory concentration (IC50) in series [1] was 5 nM.

Turning to `Nc1ncc(Br)nc1C(=O)Nc1ccccn1`, the IC50 in series [1] was 12 nM. As for `Cc1cccc(N(C)C(=O)c2nc(C)cnc2N)n1`, the IC50 result in series [6] is “Not Active”. The same measure, in the same setting: as for `O=C(Nc1ccccn1)c1cncc(Br)c1`, the entry is “Not Active”. Consider `CC(C)Nc1nc(N)c(C(=O)Nc2ccccn2)nc1Cl`, for which the IC50 in series [1] turned out to be 23 nM.

For the origin of these results see ChEMBL document CHEMBL1144333, “Dipyridyl amides: potent metabotropic glutamate subtype 5 (mGlu5) receptor antagonists” (Bioorg Med Chem Lett, 2005).
